Measurements taken from ChEMBL document CHEMBL1153473 (Bioorg Med Chem Lett, 2009).

Columns and labels:
[1] = target: T1, Steroid 17-alpha-hydroxylase/17,20 lyase (Rattus norvegicus, UniProt P11715); assay: Inhibition of 17,20-lyase activity of rat testicular microsomal P450-17alpha
T1 sequence (P11715 whole entry): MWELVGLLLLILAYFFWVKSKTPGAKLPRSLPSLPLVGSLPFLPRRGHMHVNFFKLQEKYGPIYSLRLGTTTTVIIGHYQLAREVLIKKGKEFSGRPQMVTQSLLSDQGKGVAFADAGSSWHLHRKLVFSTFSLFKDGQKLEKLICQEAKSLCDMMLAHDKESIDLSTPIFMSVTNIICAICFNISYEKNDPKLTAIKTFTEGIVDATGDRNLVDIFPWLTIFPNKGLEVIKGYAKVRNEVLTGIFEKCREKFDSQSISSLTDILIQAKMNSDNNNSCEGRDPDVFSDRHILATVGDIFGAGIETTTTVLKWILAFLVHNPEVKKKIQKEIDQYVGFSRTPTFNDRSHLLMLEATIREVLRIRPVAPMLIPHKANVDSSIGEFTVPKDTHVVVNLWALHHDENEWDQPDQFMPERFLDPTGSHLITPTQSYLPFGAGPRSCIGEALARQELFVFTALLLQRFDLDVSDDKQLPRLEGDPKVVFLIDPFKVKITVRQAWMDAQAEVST
Method in brief: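 Lyase reaction: rat testicular microsomes (final 0.23 mg/mL), 50 mM sodium phosphate pH 7.4, NADPH-generating system, 1 µM radiolabelled 17α-hydroxyprogesterone substrate; inhibitor added in ethanol; 37 °C prewarm 5 min, then 30 min incubation. Ether-extracted, TLC in DCM/ethyl acetate 4:1, 3H counted per spot; no-inhibitor controls. IC50 from ≥5 concentrations, each in triplicate.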

[2] = target: T1, Steroid 17-alpha-hydroxylase/17,20 lyase; assay: Inhibition of 17-alpha-hydroxylase activity of rat testicular microsomal P450-17alpha
Method in brief: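 Rat testicular microsomes (final 0.16 mg/mL) in 50 mM sodium phosphate pH 7.4 with NADPH-generating system and 1.5 µM radiolabelled progesterone; inhibitor in ethanol; 5 min prewarm at 37 °C, 15 min reaction. Ether extraction, TLC (DCM/ethyl acetate 7:3), spots scintillation-counted for 3H; no-inhibitor controls. IC50 from ≥5 concentrations in triplicate, linear regression of inhibition versus log[I].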

[3] = target: T1, Steroid 17-alpha-hydroxylase/17,20 lyase; assay: Selectivity index, ratio of IC50 for 17-alpha-hydroxylase activity of rat testicular microsomal P450-17alpha to IC50 for 17,20-lyase activity of rat testicular microsomal P450-17alpha
[4] = target: T2, Aromatase (Homo sapiens, UniProt P11511); assay: Inhibition of aromatase
T2 sequence (P11511 whole entry): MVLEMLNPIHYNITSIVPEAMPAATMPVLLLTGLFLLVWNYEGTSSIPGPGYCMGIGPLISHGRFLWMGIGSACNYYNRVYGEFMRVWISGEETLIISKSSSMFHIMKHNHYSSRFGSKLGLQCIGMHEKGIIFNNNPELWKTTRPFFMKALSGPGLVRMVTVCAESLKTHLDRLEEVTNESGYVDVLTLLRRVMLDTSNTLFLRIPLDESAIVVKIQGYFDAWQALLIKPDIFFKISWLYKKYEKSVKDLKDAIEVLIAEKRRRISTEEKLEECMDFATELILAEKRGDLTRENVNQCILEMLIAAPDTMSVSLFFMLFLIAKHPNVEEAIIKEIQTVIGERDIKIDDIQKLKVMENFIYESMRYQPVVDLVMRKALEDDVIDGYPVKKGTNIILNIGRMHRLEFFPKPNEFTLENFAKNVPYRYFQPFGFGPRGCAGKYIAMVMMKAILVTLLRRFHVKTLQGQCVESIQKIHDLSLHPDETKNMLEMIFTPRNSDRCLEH

| SMILES | IC50 [1] [µM] | IC50 [2] [µM] | IC50 [4] [µM] | Ratio IC50 [3] |
| --- | --- | --- | --- | --- |
| O=S(=O)(Oc1ccc(Cn2ccnc2)cc1)c1ccc(Br)cc1 | 0.0704 | 4.84 | – | 34.6 |
| Ic1ccc(Cn2ccnc2)cc1 | – | – | – | 6.4 |
| O=[N+]([O-])c1ccc(S(=O)(=O)Oc2ccc(Cn3ccnc3)cc2)cc1 | 0.085 | 6.88 | – | 80.9 |
| O=S(=O)(Oc1ccc(Cn2ccnc2)cc1)c1ccc(Cl)cc1 | 0.0987 | 6.85 | – | 69.9 |
| O=S(=O)(Oc1ccc(Cn2ccnc2)cc1)c1ccc(I)cc1 | 0.0651 | 10 | – | 100.1 |
| O=S(=O)(Oc1ccc(Cn2ccnc2)cc1)c1ccc(C(F)(F)F)cc1 | 0.291 | 64.9 | – | 223.8 |
| O=S(=O)(Oc1ccc(Cn2ccnc2)cc1)c1ccc(F)cc1 | 0.21 | 15.9 | – | 75.9 |
| CC(=O)N1CCN(c2ccc(OCC3COC(Cn4ccnc4)(c4ccc(Cl)cc4Cl)O3)cc2)CC1 (stereo not given) [KETOCONAZOLE] | – | – | – | 2.3 |
| N#CC(C#N)=Cc1ccc(O)c(O)c1 [TYRPHOSTIN 23] | – | – | 70.6 | – |

Second part, led by results:

| IC50 [1] [µM] | IC50 [2] [µM] | IC50 [4] [µM] | SMILES | Ratio IC50 [3] |
| --- | --- | --- | --- | --- |
| – | – | 24.5 | Cc1ccc(Cn2ccnc2)cc1 | – |
| – | – | 0.88 | Fc1ccc(Cn2ccnc2)cc1 | – |
| – | – | 0.07 | Clc1ccc(Cn2ccnc2)cc1 | – |
| 0.23 | 25.2 | – | Cc1ccc(S(=O)(=O)Oc2ccc(Cn3ccnc3)cc2)cc1 | 109.4 |
| 0.101 | 6 | – | COc1ccc(S(=O)(=O)Oc2ccc(Cn3ccnc3)cc2)cc1 | 60 |
